The source of these data is ChEMBL document CHEMBL1811881, “Development of 3-substituted-androsterone derivatives as potent inhibitors of 17β-hydroxysteroid dehydrogenase type 3” (Bioorg Med Chem, 2011).

Common to all, as to format: cell-based
Assay [1] has as its target T1, 17-beta-hydroxysteroid dehydrogenase type 3 (Homo sapiens) (UniProt P37058).
T1 sequence (whole entry): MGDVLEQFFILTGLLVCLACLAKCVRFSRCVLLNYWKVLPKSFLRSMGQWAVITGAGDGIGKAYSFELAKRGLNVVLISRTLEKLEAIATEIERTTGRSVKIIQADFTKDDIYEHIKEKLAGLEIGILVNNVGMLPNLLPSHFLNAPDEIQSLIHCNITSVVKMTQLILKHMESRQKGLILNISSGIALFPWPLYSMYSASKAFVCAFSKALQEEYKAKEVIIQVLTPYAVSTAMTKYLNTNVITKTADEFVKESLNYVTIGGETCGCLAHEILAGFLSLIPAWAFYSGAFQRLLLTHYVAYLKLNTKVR
The assay can be described thus: Inhibition of 17Beta-HSD3 expressed in intact HEK293 cells assessed as transformation of [14C]-4-androstene-3,17-dione into [14C]-testosterone in presence of NADPH at 1 uM after 1 hr incubation. The gist of the method: (§1)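 HEK-293 cells were grown in MEM with 10% FBS at 37 °C under 5% CO2, seeded at 200,000 cells/well, and transfected with 2 µg/well of a 17β-HSD3 expression plasmid. Intact cells then got 50 nM [4-14C]-4-androstene-3,17-dione plus inhibitor in ethanol (0.5% v/v) for 1 h. Radiolabelled steroids were extracted from the medium and quantified. Triplicate; % transformation was used to derive IC50.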

Assay [2] has as its target T1, 17-beta-hydroxysteroid dehydrogenase type 3 (Homo sapiens). The assay can be described thus: Inhibition of 17Beta-HSD3 expressed in homogenized HEK293 cells assessed as transformation of [14C]-4-androstene-3,17-dione into [14C]-testosterone in presence of NADPH at 0.01 uM. The essentials: (§2)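 HEK-293 cells overexpressing 17β-HSD3 were briefly homogenized. The enzyme assay measured conversion of 50 nM [4-14C]-4-androstene-3,17-dione to [14C]-testosterone with NADPH in excess (5 mM). Inhibitor was dissolved in ethanol, and the ethanol-only control was used to derive % inhibition at each concentration. Error 10%.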

For assay [3] the target is unchanged. The assay is described as follows: Inhibition of 17Beta-HSD3 expressed in homogenized HEK293 cells assessed as transformation of [14C]-4-androstene-3,17-dione into [14C]-testosterone in presence of NADPH at 0.1 uM. The essentials:
as §2

Assay [4] has the same target. The assay is described as follows: Inhibition of 17Beta-HSD3 expressed in intact HEK293 cells assessed as transformation of [14C]-4-androstene-3,17-dione into [14C]-testosterone in presence of NADPH at 0.1 uM after 1 hr incubation. The essentials: as §1
The target is the same in assay [5]. The assay can be described thus: Inhibition of 17Beta-HSD3 expressed in homogenized HEK293 cells assessed as transformation of [14C]-4-androstene-3,17-dione into [14C]-testosterone in presence of NADPH at 1 uM. The essentials:
as §2

Broadly, the inhibition is how much of the control response was suppressed. For `C[C@@H]1CN(Cc2cccc(Cl)c2)[C@@H](C)CN1C[C@@]1(O)CC[C@@]2(C)[C@@H](CC[C@@H]3[C@@H]2CC[C@]2(C)C(=O)CC[C@@H]32)C1`, the inhibition amounted to 55% in assay [1], 26% in assay [2] and 84% in assay [3].

In the case of `C[C@]12CC[C@](O)(CN3CCN(Cc4cccc(SC(F)(F)F)c4)CC3)C[C@@H]1CC[C@@H]1[C@@H]2CC[C@]2(C)C(=O)CC[C@@H]12`, the inhibition stood at 62% in assay [1], 3% in assay [2] and 91% in assay [3].

For the compound `C[C@]12CC[C@@]3(C[C@@H]1CC[C@@H]1[C@@H]2CC[C@]2(C)C(=O)CC[C@@H]12)CN(CCO)C(=O)O3`, the inhibition in assay [2] was found to be 0%; in assay [4], 16%; in assay [5], 38%; in assay [3], 9%.

For `CCCCN(CCCC)C[C@@]1(O)CC[C@@]2(C)[C@@H](CC[C@@H]3[C@@H]2CC[C@]2(C)C(=O)CC[C@@H]32)C1`, the inhibition turned out to be 90% in assay [1]; 13% in assay [2]; 53% in assay [4]; 85% in assay [5]; 70% in assay [3].

Consider `CCN(CCN1C[C@]2(CC[C@@]3(C)[C@@H](CC[C@@H]4[C@@H]3CC[C@]3(C)C(=O)CC[C@@H]43)C2)OC1=O)Cc1ccccc1`, for which the inhibition amounted to 14% in assay [2], 40% in assay [4], 93% in assay [5] and 71% in assay [3].

As for `C[C@@H]1CN(Cc2cccc(C(F)(F)F)c2)[C@@H](C)CN1C[C@@]1(O)CC[C@@]2(C)[C@@H](CC[C@@H]3[C@@H]2CC[C@]2(C)C(=O)CC[C@@H]32)C1`, the figures for the inhibition in assay [1], in assay [2] and in assay [3] were 78%, 31% and 89%, respectively.

With `Cc1cccc(OCCN2C[C@]3(CC[C@@]4(C)[C@@H](CC[C@@H]5[C@@H]4CC[C@]4(C)C(=O)CC[C@@H]54)C3)OC2=O)c1`, the inhibition in assay [2] is 13%; in assay [4] it was 40%; in assay [5] it was 95%; in assay [3], 85%.

As for `C[C@]12CC[C@](O)(CN3CCN(Cc4cccc(Cl)c4)CC3)C[C@@H]1CC[C@@H]1[C@@H]2CC[C@]2(C)C(=O)CC[C@@H]12`, the inhibition was found to be 75% in assay [1], 26% in assay [2] and 85% in assay [3].

As to `CCCN(CCN1C[C@]2(CC[C@@]3(C)[C@@H](CC[C@@H]4[C@@H]3CC[C@]3(C)C(=O)CC[C@@H]43)C2)OC1=O)C(=O)CC`, the inhibition in assay [2] stood at 0%; in assay [4] it was 25%; in assay [5], 80%; in assay [3] it was 35%.

On to `C[C@]12CC[C@@]3(C[C@@H]1CC[C@@H]1[C@@H]2CC[C@]2(C)C(=O)CC[C@@H]12)CN(CCN1CCCCC1)C(=O)O3`, for which the inhibition turned out to be 0% in assay [2], 10% in assay [4], 21% in assay [5] and 0% in assay [3].

On to `C[C@]12CC[C@@]3(C[C@@H]1CC[C@@H]1[C@@H]2CC[C@]2(C)C(=O)CC[C@@H]12)CN(CCBr)C(=O)O3`, for which the inhibition in assay [2] was found to be 17%; in assay [4], 31%; in assay [5] it was 93%; in assay [3], 69%.

Regarding `C[C@]12CC[C@](O)(CN3CCN(C(=O)C4CCCCC4)CC3)C[C@@H]1CC[C@@H]1[C@@H]2CC[C@]2(C)C(=O)CC[C@@H]12`, the inhibition in assay [1] amounted to 70%; in assay [2] it was 19%; in assay [3], 75%.

Regarding `C[C@]12CC[C@](O)(CN3CCC(Cc4ccccc4)CC3)C[C@@H]1CC[C@@H]1[C@@H]2CC[C@]2(C)C(=O)CC[C@@H]12`, the inhibition in assay [1] came to 52%; in assay [2], 40%; in assay [5], 90%; in assay [3] it was 82%.

Turning to `C[C@]12CC[C@](O)(CN3CCN(c4ccccc4)CC3)C[C@@H]1CC[C@@H]1[C@@H]2CC[C@]2(C)C(=O)CC[C@@H]12`, the inhibition in assay [1] amounted to 68%; in assay [2], 13%; in assay [5], 89%; in assay [3], 78%.

As for `CCCN(CCC)CCN1C[C@]2(CC[C@@]3(C)[C@@H](CC[C@@H]4[C@@H]3CC[C@]3(C)C(=O)CC[C@@H]43)C2)OC1=O`, the inhibition is 0% in assay [2], 8% in assay [4], 62% in assay [5] and 10% in assay [3].

On to `COc1ccc(CN2C[C@]3(CC[C@@]4(C)[C@@H](CC[C@@H]5[C@@H]4CC[C@]4(C)C(=O)CC[C@@H]54)C3)OC2=O)cc1`, for which the inhibition was 5% in assay [2], 43% in assay [4], 93% in assay [5] and 84% in assay [3].

Take `C[C@]12CC[C@](O)(CN3CCN(S(=O)(=O)c4cccc(C(F)(F)F)c4)CC3)C[C@@H]1CC[C@@H]1[C@@H]2CC[C@]2(C)C(=O)CC[C@@H]12`: the inhibition worked out at 71% in assay [1], 21% in assay [2] and 82% in assay [3].

Turning to `Cc1ccc(CN2C[C@]3(CC[C@@]4(C)[C@@H](CC[C@@H]5[C@@H]4CC[C@]4(C)C(=O)CC[C@@H]54)C3)OC2=O)cc1`, the inhibition came out at 17% in assay [2], 38% in assay [4], 93% in assay [5] and 81% in assay [3].

For the compound `CCN(CC)C[C@@]1(O)CC[C@@]2(C)[C@@H](CC[C@@H]3[C@@H]2CC[C@]2(C)C(=O)CC[C@@H]32)C1`, the inhibition in assay [1] worked out at 14%; in assay [2] it was 0%; in assay [5] it was 60%; in assay [3] it was 10%.

`C[C@]12CC[C@@]3(C[C@@H]1CC[C@@H]1[C@@H]2CC[C@]2(C)C(=O)CC[C@@H]12)CN(CCC(CN1CCOCC1)OC(=O)CCC1CCCC1)C(=O)O3` (stereo partly drawn): the inhibition stood at 2% in assay [2], 49% in assay [4], 94% in assay [5] and 79% in assay [3].

Consider `Cc1ccc(CN2C[C@]3(CC[C@@]4(C)[C@@H](CC[C@@H]5[C@@H]4CC[C@]4(C)C(=O)C(C)(C)C[C@@H]54)C3)OC2=O)cc1`, for which the inhibition in assay [2] is 2%; in assay [4] it was 18%; in assay [5], 74%; in assay [3] it was 22%.

In the case of `C[C@@H]1CN(Cc2cccc(SC(F)(F)F)c2)[C@@H](C)CN1C[C@@]1(O)CC[C@@]2(C)[C@@H](CC[C@@H]3[C@@H]2CC[C@]2(C)C(=O)CC[C@@H]32)C1`, the inhibition turned out to be 58% in assay [1], 18% in assay [2] and 88% in assay [3].

Consider `CN1CCN(C[C@@]2(O)CC[C@@]3(C)[C@@H](CC[C@@H]4[C@@H]3CC[C@]3(C)C(=O)CC[C@@H]43)C2)CC1`, for which the inhibition in assay [2] amounted to 0%; in assay [4] it was 2%; in assay [5], 40%; in assay [3], 0%.

For `CCN(CCN1C[C@]2(CC[C@@]3(C)[C@@H](CC[C@@H]4[C@@H]3CC[C@]3(C)C(=O)CC[C@@H]43)C2)OC1=O)C1CCCCC1`, the inhibition in assay [2] came to 2%; in assay [4] it was 2%; in assay [5], 72%; in assay [3] it was 21%.

Regarding `C[C@]12CC[C@](O)(CN3CCN(Cc4cccnc4)CC3)C[C@@H]1CC[C@@H]1[C@@H]2CC[C@]2(C)C(=O)CC[C@@H]12`, the inhibition in assay [1] is 63%; in assay [2], 10%; in assay [3] it was 33%.

For `C[C@]12CC[C@@]3(C[C@@H]1CC[C@@H]1[C@@H]2CC[C@]2(C)C(=O)CC[C@@H]12)CN(C1CCCCC1)C(=O)O3`, the inhibition in assay [2] worked out at 13%; in assay [4], 29%; in assay [5], 78%; in assay [3] it was 75%.

Regarding `C[C@]12CC[C@](O)(CN3CCCCC3)C[C@@H]1CC[C@@H]1[C@@H]2CC[C@]2(C)C(=O)CC[C@@H]12`, the inhibition amounted to 23% in assay [1], 9% in assay [2], 69% in assay [5] and 19% in assay [3].

With `C[C@]12CC[C@](O)(CN3CCC(N4CCCCC4)CC3)C[C@@H]1CC[C@@H]1[C@@H]2CC[C@]2(C)C(=O)CC[C@@H]12`, the inhibition is 20% in assay [1], 0% in assay [2], 69% in assay [5] and 4% in assay [3].

With `C[C@@H]1CN(Cc2cccnc2)[C@@H](C)CN1C[C@@]1(O)CC[C@@]2(C)[C@@H](CC[C@@H]3[C@@H]2CC[C@]2(C)C(=O)CC[C@@H]32)C1`, the results for the inhibition in assay [1], in assay [2] and in assay [3] were 58%, 17% and 47%, respectively.
